Activity calls are given as the source filed them. No cut-off for these calls is given here.

This note sets out measurements from ChEMBL document CHEMBL3865839, “Short Route to the Total Synthesis of Natural Muricadienin and Investigation of Its Cytotoxic Properties” (J Nat Prod, 2016).

Experiment [1] is described as follows: Cytotoxicity against HEK293 cells assessed as reduction in cell viability after 24 hrs by MTT assay. Type of experiment: functional, cell-based. The settings on record: Homo sapiens, HEK293, 24 h. The method in brief: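 HEK293 (HPA Culture Collections) monolayers in DMEM with 10% FBS and 1% penicillin–streptomycin, 37 °C, humidified 5% CO2. Compound dissolved in DMSO, then diluted in culture medium. Antiproliferative read-out by MTT tetrazolium reduction to formazan. Etoposide run as positive control. IC50 determined.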

For experiment [2], the system named is HEK293. Briefly: Induction of apoptosis in HEK293 cells after 24 hrs by Annexin V/propidium iodide-dual staining based FACS analysis. Type of experiment: functional, cell-based. The settings on record: Homo sapiens. On the technique in general: A flow cytometer gives signals particle by particle.
Experiment [3] relates to HEK293. Briefly: Induction of apoptosis in HEK293 cells assessed as late apoptotic cells at 0.19 uM after 24 hrs by Annexin V/propidium iodide-dual staining based FACS analysis (reference value: 4.30%). Type of experiment: functional, Homo sapiens.
In experiment [4] the test system is HEK293. Briefly: Induction of apoptosis in HEK293 cells assessed as late apoptotic cells at 0.48 uM after 24 hrs by Annexin V/propidium iodide-dual staining based FACS analysis (reference value: 4.30%). Type of experiment: functional, Homo sapiens.
Experiment [5] concerns the target DNA topoisomerase 2-alpha (Homo sapiens) (UniProt P11388). Briefly: Inhibition of human Top2alpha using pHOT as substrate assessed as suppression of relaxation of DNA supercoil at >1 uM after 30 mins administered prior to enzyme addition by ethidium bromide-based agarose gel electrophoresis.
Experiment [6] deals with HEK293. Briefly: Induction of apoptosis in HEK293 cells assessed as viable cells at 0.1 uM after 24 hrs by Annexin V/propidium iodide-dual staining based FACS analysis (reference value: 90.31%). The settings on record: Homo sapiens, HEK293, 24 h; read-out: Activity. In kind it is functional.
Experiment [7] relates to HEK293. Briefly: Induction of apoptosis in HEK293 cells assessed as early apoptotic cells at 0.1 uM after 24 hrs by Annexin V/propidium iodide-dual staining based FACS analysis (reference value: 2.04%). Type of experiment: functional, Homo sapiens.
Experiment [8] has as its system HEK293. Briefly: Induction of apoptosis in HEK293 cells assessed as necrotic cells at 0.48 uM after 24 hrs by Annexin V/propidium iodide-dual staining based FACS analysis (reference value: 3.35%). Type of experiment: functional, Homo sapiens.
For experiment [9], the system named is HEK293. Briefly: Induction of apoptosis in HEK293 cells assessed as necrotic cells at 0.1 uM after 24 hrs by Annexin V/propidium iodide-dual staining based FACS analysis (reference value: 3.35%). In kind it is functional, Homo sapiens.
The target in experiment [10] is T1, DNA topoisomerase 1 (Homo sapiens) (UniProt P11387).
T1 sequence (whole entry): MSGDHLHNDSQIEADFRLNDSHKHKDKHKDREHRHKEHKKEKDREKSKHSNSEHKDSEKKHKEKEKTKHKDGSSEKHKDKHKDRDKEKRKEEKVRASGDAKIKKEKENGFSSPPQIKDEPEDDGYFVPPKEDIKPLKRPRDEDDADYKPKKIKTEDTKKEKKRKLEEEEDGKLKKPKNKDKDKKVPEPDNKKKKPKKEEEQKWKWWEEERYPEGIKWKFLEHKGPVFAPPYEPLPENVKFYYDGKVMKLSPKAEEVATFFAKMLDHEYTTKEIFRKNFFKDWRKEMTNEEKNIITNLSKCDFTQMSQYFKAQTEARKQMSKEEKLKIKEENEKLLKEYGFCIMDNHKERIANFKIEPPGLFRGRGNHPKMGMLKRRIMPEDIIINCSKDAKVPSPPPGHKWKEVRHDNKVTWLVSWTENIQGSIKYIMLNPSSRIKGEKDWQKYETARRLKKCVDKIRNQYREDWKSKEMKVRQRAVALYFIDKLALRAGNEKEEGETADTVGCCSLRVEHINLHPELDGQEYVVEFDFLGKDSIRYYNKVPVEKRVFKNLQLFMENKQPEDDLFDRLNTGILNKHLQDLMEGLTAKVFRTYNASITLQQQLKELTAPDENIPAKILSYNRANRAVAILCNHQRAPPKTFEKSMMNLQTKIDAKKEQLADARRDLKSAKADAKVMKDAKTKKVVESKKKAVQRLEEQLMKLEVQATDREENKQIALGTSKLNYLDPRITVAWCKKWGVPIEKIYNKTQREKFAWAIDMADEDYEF
Briefly: Inhibition of human Top1 using pHOT as substrate assessed as suppression of relaxation of DNA supercoil at >50 uM after 30 mins by ethidium bromide-based agarose gel electrophoresis.

In experiment [11] the test system is HEK293. Briefly: Induction of apoptosis in HEK293 cells assessed as early apoptotic cells at 0.48 uM after 24 hrs by Annexin V/propidium iodide-dual staining based FACS analysis (reference value: 2.04%). In kind it is functional, Homo sapiens.
Experiment [12] deals with HEK293. Briefly: Induction of apoptosis in HEK293 cells assessed as early apoptotic cells at 0.19 uM after 24 hrs by Annexin V/propidium iodide-dual staining based FACS analysis (reference value: 2.04%). In kind it is functional, Homo sapiens.
The test system of experiment [13] is HEK293. Briefly: Induction of apoptosis in HEK293 cells assessed as late apoptotic cells at 0.1 uM after 24 hrs by Annexin V/propidium iodide-dual staining based FACS analysis (reference value: 4.30%). In kind it is functional, Homo sapiens.
Experiment [14] deals with HEK293. Briefly: Induction of apoptosis in HEK293 cells assessed as viable cells at 0.48 uM after 24 hrs by Annexin V/propidium iodide-dual staining based FACS analysis (reference value: 90.31%). In kind it is functional. The settings on record: Homo sapiens, HEK293, 24 h; read-out: Activity.
For experiment [15], the system named is HEK293. Briefly: Induction of apoptosis in HEK293 cells assessed as necrotic cells at 0.19 uM after 24 hrs by Annexin V/propidium iodide-dual staining based FACS analysis (reference value: 3.35%). Type of experiment: functional, Homo sapiens.
Experiment [16] deals with HEK293. Briefly: Induction of apoptosis in HEK293 cells assessed as viable cells at 0.19 uM after 24 hrs by Annexin V/propidium iodide-dual staining based FACS analysis (reference value: 90.31%). In kind it is functional. The settings on record: Homo sapiens, HEK293, 24 h; read-out: Activity.

DNA topoisomerase 2-alpha (Homo sapiens), sequence (P11388 whole entry): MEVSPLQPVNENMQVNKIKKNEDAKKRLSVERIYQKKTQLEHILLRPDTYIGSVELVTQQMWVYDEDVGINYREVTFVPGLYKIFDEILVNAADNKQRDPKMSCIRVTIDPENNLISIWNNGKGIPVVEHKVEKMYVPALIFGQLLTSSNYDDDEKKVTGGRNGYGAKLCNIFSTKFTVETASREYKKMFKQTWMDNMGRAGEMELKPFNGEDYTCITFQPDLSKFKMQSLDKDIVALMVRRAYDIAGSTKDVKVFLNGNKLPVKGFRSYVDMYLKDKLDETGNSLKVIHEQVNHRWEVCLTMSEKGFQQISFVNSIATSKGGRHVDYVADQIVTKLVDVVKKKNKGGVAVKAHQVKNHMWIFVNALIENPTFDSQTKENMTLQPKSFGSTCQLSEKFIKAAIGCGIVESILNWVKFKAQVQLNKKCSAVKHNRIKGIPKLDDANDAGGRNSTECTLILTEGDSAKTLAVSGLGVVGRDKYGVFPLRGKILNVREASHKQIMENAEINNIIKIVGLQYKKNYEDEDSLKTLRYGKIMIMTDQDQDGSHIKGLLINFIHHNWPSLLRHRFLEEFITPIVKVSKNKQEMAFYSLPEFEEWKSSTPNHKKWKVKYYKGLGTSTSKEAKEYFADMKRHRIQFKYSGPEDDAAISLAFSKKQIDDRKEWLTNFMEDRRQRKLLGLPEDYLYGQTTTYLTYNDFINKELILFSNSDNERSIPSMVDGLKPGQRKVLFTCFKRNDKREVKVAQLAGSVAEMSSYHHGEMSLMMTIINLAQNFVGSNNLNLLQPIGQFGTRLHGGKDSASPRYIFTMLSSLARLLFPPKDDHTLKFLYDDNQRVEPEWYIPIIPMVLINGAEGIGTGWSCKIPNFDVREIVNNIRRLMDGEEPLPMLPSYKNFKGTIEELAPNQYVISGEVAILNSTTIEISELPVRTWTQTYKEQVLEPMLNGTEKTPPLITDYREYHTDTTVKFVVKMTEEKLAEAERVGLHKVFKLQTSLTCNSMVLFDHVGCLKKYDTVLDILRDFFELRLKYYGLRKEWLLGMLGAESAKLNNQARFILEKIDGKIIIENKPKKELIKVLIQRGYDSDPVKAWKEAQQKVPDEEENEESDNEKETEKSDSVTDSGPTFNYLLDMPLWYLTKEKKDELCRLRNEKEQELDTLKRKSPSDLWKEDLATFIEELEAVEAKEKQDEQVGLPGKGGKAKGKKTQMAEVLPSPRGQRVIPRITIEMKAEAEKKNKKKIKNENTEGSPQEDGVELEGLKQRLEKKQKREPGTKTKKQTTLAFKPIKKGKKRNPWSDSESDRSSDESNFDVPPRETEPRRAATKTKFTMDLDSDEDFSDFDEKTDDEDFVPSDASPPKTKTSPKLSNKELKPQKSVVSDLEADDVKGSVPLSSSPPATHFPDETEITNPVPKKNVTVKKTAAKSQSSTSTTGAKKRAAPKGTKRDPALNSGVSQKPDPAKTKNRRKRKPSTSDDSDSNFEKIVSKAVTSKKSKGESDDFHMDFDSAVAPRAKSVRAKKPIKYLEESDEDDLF

Broadly, the IC50 is the concentration at which inhibition is half-maximal. As for `COc1cc([C@@H]2c3cc4c(cc3[C@@H](O[C@@H]3O[C@@H]5CO[C@@H](C)O[C@H]5[C@H](O)[C@H]3O)[C@H]3COC(=O)[C@H]23)OCO4)cc(OC)c1O` [ETOPOSIDE], the IC50 in experiment [1] was found to be 600 nM.

For `CCCCCCCCCCCC/C=C\CC/C=C\CCCCCCCCCCCCC1=C[C@H](C)OC1=O`, the Activity entry is “Dose-dependent effect” in the experiment with HEK293 [2]; 15.3% in the experiment with HEK293 [3]; 27.32% in the experiment on HEK293 [4]; 5.31% in the experiment on HEK293 [7]; 7.91% with HEK293 [8]; 4.3% in the experiment on HEK293 [9]. For the same compound, the Activity with HEK293 [11] came out at 16.14%; in the experiment with HEK293 [12], 10.49%; with HEK293 [13] it was 8.09%; in the experiment with HEK293 [15], 6.7%. Further, the inhibition result in experiment [5] and in experiment [10] was “Active” each time. For the same compound, in the experiment with HEK293 [6], the viability at 0.1 µM came out at 82.3%. Besides, in experiment [1], the IC50 came to 390 nM. In the experiment with HEK293 [14], the viability at 0.48 µM came out at 48.6%. Moreover, the viability at 0.19 µM in the experiment with HEK293 [16] amounted to 67.5%.
